The conditions of series [1]: predicted; octanol/water; cited from earlier work.
Series [2] concerns Caco-2 cell monolayers. Description: Dioxin transport and cellular association in static Transwell model. It counts as in vitro ADME, human. Conditions: 24 h; for Mass balance (sum of AP, BL compartments and cellular fraction): Transwell, 0.2 ng/mL mixture, n = 3. The procedure, abridged: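 Caco-2 seeded at 40 000 cells per cm2 on 12-well polyester Transwell inserts (0.4 μm pores, 1.12 cm2) in DMEM+, with medium changed every other day for 21 days. Apical side received DMEM+ with 0.2 ng mL−1 dioxin mixture (1% DMSO); basolateral side received plain DMEM+; exposure 24 h. Both compartments' medium, hexane rinses and trypsinised, freeze–thaw-lysed cells were analysed by GC-HRMS.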

Series [3] has as its system Caco-2 cell monolayers. Description: Dioxin transport and cellular association in dynamic gut-on-a-chip model. It counts as in vitro ADME, human. As to conditions: 24 h; for Mass balance (sum of AP, BL compartments and cellular fraction): Chip, 0.2 ng/mL each congener, n = 3. The procedure, abridged:
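Caco-2 seeded at 75 000 cells per cm2 on a porous polyester membrane clamped between glass slides. Cells attached 72 h without flow, then both sides were perfused 7 days at 25 μL h−1 with 10 mM-bicarbonate DMEM+ at 37 °C. Apical medium then carried 17 congeners (0.2 ng mL−1 each, 1% DMSO) for 24 h. Compartment eluents, hexane rinses and trypsinised, freeze–thaw-lysed cells were analysed by GC-HRMS.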

The conditions of series [4]: cited from earlier work.
Another series concerns Caco-2 cell monolayer. As to conditions: 24 h; 2.5 nM 2,3,7,8-TCDD; cited from earlier work.
The subject of a further series is Caco-2 cells. Conditions: 90 minutes exposure to 3.4 × 10^−2 μCi mL^−1 U-14C-TCDD; cited from earlier work.
Where [5] appears, read: static model (Transwell), 0.2 ng/mL.
Where [6] appears, read: dynamic model (chip), 0.2 ng/mL.

Read-outs that look alike come from different tables or passages of the source.

For `Clc1cc2c(c(Cl)c1Cl)Oc1c(cc(Cl)c(Cl)c1Cl)O2` [1,2,3,7,8,9-HxCDD], the “log P” value in series [1] is recorded as 7.4. Besides, the “Mass balance (sum of AP, BL compartments and cellular fraction)” value is 93 ± 1% in the series with Caco-2 cell monolayers [2] and 93 ± 5% in the series on Caco-2 cell monolayers [3]. In addition, the results for the “Relative amount in the cellular fraction (of total exposure)” value (“Relative amount in the cellular fraction” for short) in the series on Caco-2 cell monolayers [2] (setting [5]) and in the series with Caco-2 cell monolayers [3] (setting [6]) were 22.5% and 33%, respectively.
Take `Clc1cc2c(oc3c(Cl)c(Cl)c(Cl)cc32)c(Cl)c1Cl` [2,3,4,6,7,8-HxCDF]: in series [1], the “log P” value is recorded as 7.1. Also, the “Mass balance (sum of AP, BL compartments and cellular fraction)” value was found to be 87 ± 2% in the series with Caco-2 cell monolayers [2] and 97 ± 7% in the series on Caco-2 cell monolayers [3].
As to `Clc1cc2c(c(Cl)c1Cl)Oc1cc(Cl)c(Cl)c(Cl)c1O2` [1,2,3,6,7,8-HxCDD], the lipophilicity (log P) in series [1] is reported as 7.4. In addition, the figures for the “Mass balance (sum of AP, BL compartments and cellular fraction)” value in the series with Caco-2 cell monolayers [2] and in the series with Caco-2 cell monolayers [3] were 92 ± 1% and 92 ± 5%, respectively.
With `Clc1ccc(Cl)c(-c2cc(Cl)ccc2Cl)c1` [PCB#52], the “log P” value in series [4] is listed as more than 5.
As to `Clc1cc2c(oc3c(Cl)c(Cl)c(Cl)c(Cl)c32)c(Cl)c1Cl` [1,2,3,4,6,7,8-HpCDF], in series [1], the “log P” value was 7.9. Further, the “Mass balance (sum of AP, BL compartments and cellular fraction)” value in the series with Caco-2 cell monolayers [2] is recorded as 93 ± 1%; in the series on Caco-2 cell monolayers [3] it was 97 ± 5%.
For the compound `Clc1ccc(-c2cc(Cl)c(Cl)cc2Cl)cc1Cl` [#118], the “log P” value in series [4] is reported as more than 5.
For the compound `Clc1cc2oc3cc(Cl)c(Cl)c(Cl)c3c2c(Cl)c1Cl` [1,2,3,7,8,9-HxCDF], the “log P” value in series [1] is 7.4. For the same compound, the “Mass balance (sum of AP, BL compartments and cellular fraction)” value with Caco-2 cell monolayers [2] worked out at 84 ± 2%; in the series on Caco-2 cell monolayers [3], 91 ± 6%.
`Clc1cc(Cl)c(-c2cc(Cl)c(Cl)c(Cl)c2Cl)cc1Cl` [#180]: the “log P” value in series [4] is more than 5.
As for `Clc1cc2c(cc1Cl)Oc1cc(Cl)c(Cl)cc1O2` [2,3,7,8-TCDD, 2,3,7,8-tetrachlorodibenzo-p-dioxin], the “Transported across the Caco-2 cell monolayer” value in the series with Caco-2 cell monolayer is recorded as 15%. Moreover, the “Mass balance (sum of AP, BL compartments and cellular fraction)” value in the series on Caco-2 cell monolayers [2] was found to be 81 ± 2%. Moreover, in the series with Caco-2 cell monolayers [2] (setting [5]), the “Relative amount in the cellular fraction” value is “approximately 39%” and the “Transport across the monolayer (basal side compared to total exposed amount)” value is reported as 3%. In addition, in the series on Caco-2 cells, the “Apical concentration transported to the basal compartment” value is given as “less than 1.5%” and the Steady-state cellular association result is reported as “approximately 13%”. Besides, the “Mass balance (sum of AP, BL compartments and cellular fraction)” value in the series with Caco-2 cell monolayers [3] is on record as 85 ± 5%. Also, in the series with Caco-2 cell monolayers [3] (setting [6]), the “Relative amount in the cellular fraction” value is recorded as approximately 56% and the “Transport across the monolayer (basal side compared to total exposed amount)” value is recorded as 3%.
`Clc1cc2oc3c(Cl)c(Cl)c(Cl)c(Cl)c3c2c(Cl)c1Cl` [1,2,3,4,7,8,9-HpCDF]: the “Mass balance (sum of AP, BL compartments and cellular fraction)” value with Caco-2 cell monolayers [2] amounted to 83 ± 2%; in the series on Caco-2 cell monolayers [3] it was 97 ± 7%.
With `Clc1cc2oc3c(Cl)c(Cl)c(Cl)c(Cl)c3c2cc1Cl` [1,2,3,4,7,8-HxCDF], the “log P” value in series [1] was 6.9. The “Mass balance (sum of AP, BL compartments and cellular fraction)” value is 85 ± 2% in the series on Caco-2 cell monolayers [2] and 97 ± 7% in the series with Caco-2 cell monolayers [3].
As to `Clc1cc2c(c(Cl)c1Cl)Oc1c(Cl)c(Cl)c(Cl)c(Cl)c1O2` [1,2,3,4,6,7,8-HpCDD], the “Mass balance (sum of AP, BL compartments and cellular fraction)” value in the series on Caco-2 cell monolayers [2] is 83 ± 2%; in the series on Caco-2 cell monolayers [3] it was 97 ± 7%.
`Clc1cc(Cl)c(-c2cc(Cl)c(Cl)cc2Cl)cc1Cl` [#153]: the “log P” value in series [4] was more than 5.
Turning to `Clc1cc2c(oc3cc(Cl)c(Cl)c(Cl)c32)c(Cl)c1Cl` [1,2,3,6,7,8-HxCDF], the “log P” value in series [1] is listed as 6.9. The “Mass balance (sum of AP, BL compartments and cellular fraction)” value in the series with Caco-2 cell monolayers [2] came out at 93 ± 1%; in the series with Caco-2 cell monolayers [3], 94 ± 5%.
